Reference: ChEMBL document CHEMBL1121573, “2-(Aminomethyl)phenols, a new class of saluretic agents. 1. Effects of nuclear substitution” (J Med Chem, 1980)
Several values for one entry are separate records, joined by “and”; a condition that tells them apart may be missing. Equal values may be shown once.

Experiments:
Canis familiaris [1] = test: Oral diuretic activity was evaluated by measuring Cl- excretion in dog at 2 mg/kg after ip administration; type: ADME, organism-based, Canis lupus familiaris, Urine; design: dose 2 mg/kg, route intraperitoneal; settings: in vivo
Canis familiaris [2] = test: Oral diuretic activity was evaluated by measuring Na+ excretion in dog at 0.625 mg/kg after ip administration; type: ADME, organism-based, Canis lupus familiaris, Urine; design: dose 0.625 mg/kg, route intraperitoneal; settings: in vivo
Outline: (§1)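 Spontaneous urine was pooled with bladder urine collected by catheterization at 6 h. Volume was measured and Na+, K+ and Cl− were determined by standard methods. Values are geometric means.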

Canis familiaris [3] = test: Oral diuretic activity was evaluated by measuring K+ excretion in dog at 2 mg/kg after ip administration; type: ADME, organism-based, Canis lupus familiaris, Urine; design: dose 2 mg/kg, route intraperitoneal; settings: in vivo; outline: as §1
Canis familiaris [4] = test: Oral diuretic activity was evaluated by measuring Na+ excretion in dog at 5 mg/kg after ip administration; type: ADME, organism-based, Canis lupus familiaris, Urine; design: dose 5 mg/kg; settings: in vivo
Outline: (§2)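 Dogs; spontaneous urine was pooled with bladder urine drained by catheter at the end of 6 h. Urine volume was measured, and aliquots were assayed for Na+, K+ and Cl− by standard methods. Values are geometric means, expressed as mequiv over 0–6 h.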

Canis familiaris [5] = test: Oral diuretic activity was evaluated by measuring K+ excretion in dog at 5 mg/kg after ip administration; type: ADME, organism-based, Canis lupus familiaris, Urine; design: dose 5 mg/kg, route intraperitoneal; settings: in vivo; outline: as §1
Rattus norvegicus [6] = test: Maximum fall in mean arterial blood pressure was measured in SH rats when compound was administered at 0.078 mg/kg perorally; type: functional; settings: route oral
Canis familiaris [7] = test: Oral diuretic activity was evaluated by measuring K+ excretion in dog at 0.312 mg/kg after ip administration; type: ADME, organism-based, Canis lupus familiaris, Urine; design: dose 0.312 mg/kg, route intraperitoneal; settings: in vivo
Canis familiaris [8] = test: Oral diuretic activity was evaluated by measuring Na+ excretion in dog at 2 mg/kg after […]; type: ADME, organism-based, Canis lupus familiaris, Urine; design: dose 2 mg/kg; settings: in vivo; outline: as §2
Rattus norvegicus [9] = species: Rattus norvegicus; test: Time taken for the decrease in arterial pressure was measured; type: functional, Artery
Canis familiaris [10] = test: Oral diuretic activity was evaluated by measuring Cl- excretion in dog at 0.312 mg/kg after ip administration; type: ADME, organism-based, Canis lupus familiaris, Urine; design: dose 0.312 mg/kg, route intraperitoneal; settings: in vivo
Canis familiaris [11] = test: Oral diuretic activity was evaluated by measuring K+ excretion in dog at 0.625 mg/kg after […]; type: ADME, organism-based, Canis lupus familiaris, Urine; design: dose 0.625 mg/kg; settings: in vivo; outline: as §1
Rattus norvegicus [12] = test: Oral diuretic activity was evaluated by measuring Cl- excretion in Rat at 3 mg/kg after ip administration; type: ADME, organism-based, Urine; design: dose 3 mg/kg, route intraperitoneal; settings: in vivo
Rattus norvegicus [13] = test: Oral diuretic activity was evaluated by measuring Cl- excretion in Rat at 81 mg/kg after ip administration; type: ADME, organism-based, Urine; design: dose 81 mg/kg, route intraperitoneal; settings: in vivo
Canis familiaris [14] = test: Oral diuretic activity was evaluated by measuring Na+ excretion in dog at 0.312 mg/kg after ip administration; type: ADME, organism-based, Canis lupus familiaris, Urine; design: dose 0.312 mg/kg, route intraperitoneal; settings: in vivo; outline: as §1
Canis familiaris [15] = test: Oral diuretic activity was evaluated by measuring Cl- excretion in dog at 0.625 mg/kg after ip administration; type: ADME, organism-based, Canis lupus familiaris, Urine; design: dose 0.625 mg/kg, route intraperitoneal; settings: in vivo
Rattus norvegicus [16] = test: Maximum fall in mean arterial blood pressure was measured in SH rats when compound was administered at 0.312 mg/kg perorally; type: functional; settings: route oral
Rattus norvegicus [17] = test: Maximum fall in mean arterial blood pressure was measured in SH rats when compound was administered at […] mg/kg perorally; type: functional; settings: route oral
Rattus norvegicus [18] = test: Compound administered orally was evaluated for salidiuretic activity measured as sodium ion excretion in Rat; type: ADME, organism-based, Urine; settings: in vivo, po
Outline: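 Female Charles-River rats (150–170 g), overnight on sugar diet with water ad libitum. Compound dissolved in DMF, diluted with water containing Tween 80 (final 4% DMF), given po in 5.0 mL; concurrent vehicle placebo. Three rats per metabolism cage; 0–5 h urine analysed for Na+, K+, Cl-. Values: mequiv × 100 per cage, geometric means of three cages per dose; scored 0–6 by Na+.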

Canis familiaris [19] = test: Oral diuretic activity was evaluated by measuring Cl- excretion in dog at 5 mg/kg after ip administration; type: ADME, organism-based, Canis lupus familiaris, Urine; design: dose 5 mg/kg, route intraperitoneal; settings: in vivo
Rattus norvegicus [20] = test: Oral diuretic activity was evaluated by measuring K+ excretion in Rat at 3 mg/kg after po administration; settings: in vivo
Rattus norvegicus [21] = test: Oral diuretic activity was evaluated by measuring Cl- excretion in Rat at 27 mg/kg after ip administration; type: ADME, organism-based, Urine; design: dose 27 mg/kg, route intraperitoneal; settings: in vivo
Canis familiaris [22] = test: Compound administered intravenously was evaluated for salidiuretic activity measured as sodium ion excretion in Dog; type: ADME, organism-based, Canis lupus familiaris, Urine; design: unit not given beside the values; settings: in vivo, iv
Outline: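 Conditioned female mongrel dogs, postabsorptive, water-loaded (500 mL po) 1 h before sodium pentobarbital anesthesia (30 mg/kg iv). Bladder catheter; creatinine 4 g sc; phosphate–mannitol buffer pH 7.4 infused (3.0 mL/min) throughout. […] Urine Na+ measured; response scored 0–6.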

- Diuretic activity (Canis familiaris [1]): 57
- Diuretic activity (Canis familiaris [2]): 22.3
- Diuretic activity (Canis familiaris [3]): 9.3
- Diuretic activity (Canis familiaris [4]): 56.8
- Diuretic activity (Canis familiaris [5]): 9.9
- Diuretic activity (Canis familiaris [7]): 4.34
- Diuretic activity (Canis familiaris [8]): 44.9
- Diuretic activity (Canis familiaris [10]): 19.28
- Diuretic activity (Canis familiaris [11]): 5.1
- Diuretic activity (Rattus norvegicus [12]): 2.11
- Diuretic activity (Rattus norvegicus [13]): 4.89
- Diuretic activity (Canis familiaris [14]): 13.76
- Diuretic activity (Canis familiaris [15]): 30.3
- Diuretic activity (Rattus norvegicus [18]): 6
- Diuretic activity (Canis familiaris [19]): 69.6
- Diuretic activity (Rattus norvegicus [20]): 0.51
- Diuretic activity (Rattus norvegicus [21]): 4.35
- Diuretic activity (Canis familiaris [22]): 6
SMILES: CC(C)(C)c1cc(I)c(O)c(CN)c1.Cl
- MAP (Rattus norvegicus [6]): 16 mmHg
- Duration (Rattus norvegicus [9]): 18 h and >24 h
- MAP (Rattus norvegicus [16]): 26 mmHg
- MAP (Rattus norvegicus [17]): 38 mmHg
